Experimental data of several laboratories.
Target: Ephrin type-B receptor 2 (EPHB2, Homo sapiens, UniProt P29323)
One construct used (P29323 19-1055): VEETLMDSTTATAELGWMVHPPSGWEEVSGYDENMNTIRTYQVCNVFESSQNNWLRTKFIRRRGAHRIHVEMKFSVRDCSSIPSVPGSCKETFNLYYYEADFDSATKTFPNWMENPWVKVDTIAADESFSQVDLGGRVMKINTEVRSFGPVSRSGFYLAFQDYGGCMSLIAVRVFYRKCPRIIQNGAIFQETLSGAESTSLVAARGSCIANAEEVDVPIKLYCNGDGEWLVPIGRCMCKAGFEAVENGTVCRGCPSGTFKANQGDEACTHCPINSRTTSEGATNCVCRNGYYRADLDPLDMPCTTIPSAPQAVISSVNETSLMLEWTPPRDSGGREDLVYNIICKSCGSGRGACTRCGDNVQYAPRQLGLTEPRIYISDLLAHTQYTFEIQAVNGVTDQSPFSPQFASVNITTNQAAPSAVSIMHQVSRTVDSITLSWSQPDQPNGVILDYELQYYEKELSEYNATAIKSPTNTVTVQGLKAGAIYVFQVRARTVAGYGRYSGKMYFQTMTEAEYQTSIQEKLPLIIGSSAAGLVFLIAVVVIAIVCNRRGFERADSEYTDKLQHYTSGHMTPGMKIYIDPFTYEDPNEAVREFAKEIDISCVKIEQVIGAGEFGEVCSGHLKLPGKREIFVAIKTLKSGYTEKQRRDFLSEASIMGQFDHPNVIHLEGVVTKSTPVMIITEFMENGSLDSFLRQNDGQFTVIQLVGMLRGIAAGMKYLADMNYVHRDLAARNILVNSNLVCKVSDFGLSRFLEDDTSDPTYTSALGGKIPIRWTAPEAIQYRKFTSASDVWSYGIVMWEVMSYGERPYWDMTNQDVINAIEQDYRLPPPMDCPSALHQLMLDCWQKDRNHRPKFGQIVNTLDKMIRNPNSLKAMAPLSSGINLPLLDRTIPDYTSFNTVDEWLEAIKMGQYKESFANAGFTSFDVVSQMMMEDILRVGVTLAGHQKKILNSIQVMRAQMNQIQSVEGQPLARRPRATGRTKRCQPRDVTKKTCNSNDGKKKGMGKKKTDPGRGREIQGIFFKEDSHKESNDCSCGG

CN(c1nccc(-c2cnn3ncccc23)n1)C1CC1 — remaining binding (binding; 1 µM): 100%
CO[C@H]1CC[C@H](CNc2ccc(S(=O)(=O)NC(=O)c3ccc(N4CCN(CC5=C(c6ccc(Cl)cc6)CC(C)(C)CC5)CC4)cc3Oc3cnc4[nH]ccc4c3)cc2[N+](=O)[O-])CC1 — remaining binding (cell-free assay, competition with immobilised ligand; 1 µM): 75%
O=C(c1ccc(Nc2ncc(Cl)c(-c3ccc(Cl)s3)n2)cc1)N1CCC(N2CCCC2)CC1 — remaining binding (binding, competition with immobilised ligand; 1 µM): 88%
O=C(Nc1c[nH]nc1C(=O)NC1CCNCC1)c1cc(F)cc(F)c1 — remaining binding (binding, competition with immobilised ligand; 1 µM): 100%
COc1ccc2c(c1)O[C@@H](c1ccc(OC)c(OC)c1)C[C@H]2NC(=O)C1(c2ccc3c(c2)OC(F)(F)O3)CC1 — remaining binding (cell-free assay, competition with immobilised ligand; 1 µM): 100%
CNC(=O)[C@@H]1CC[C@@H](n2c(-c3ccc4cnccc4c3)nc3ccc(C(=O)NCc4cccc(C(N)=O)c4)cc32)C1 — remaining binding (binding, competition with immobilised ligand; 1 µM): 96%
Cc1nc(Cc2cccc(C(F)(F)F)c2)sc1-c1ccc(C(N)=O)nc1 — remaining binding (cell-free assay, competition with immobilised ligand; 1 µM): 86%
CCN1CCN(Cc2ccc(C(=O)Nc3ccc(C)c(Oc4ccc5c(c4)CC(=O)N5)c3)cc2C(F)(F)F)CC1 — remaining binding (binding, competition with immobilised ligand; 1 µM): 100%
CN(C)c1ncc(F)c(-c2cnn3ncccc23)n1 — remaining binding (binding; 1 µM): 100%
COc1cnc(Nc2cccc(S(N)(=O)=O)c2)nc1N1CCN(c2ccccc2)C(=O)C1 — remaining binding (binding, competition with immobilised ligand; 1 µM): 99%
Cc1nccc(COC(=O)N2C[C@@H]3[C@@H](CNC(=O)c4ccc5[nH]nnc5c4)[C@@H]3C2)n1 — remaining binding (cell-free assay, competition with immobilised ligand; 1 µM): 100%
O=C(NCCCN1CCOCC1)c1ccc(Nc2nccc(-c3cc4ccccc4s3)n2)cc1 — remaining binding (binding, competition with immobilised ligand; 1 µM): 98%
c1cnn2ncc(-c3ccnc(N4CCC45COC5)n3)c2c1 — remaining binding (binding; 1 µM): 100%
Nc1ncc2c(n1)-c1c([nH]c3ccc(C#CC4CC4)cc13)CCCC2 — remaining binding (binding, competition with immobilised ligand; 1 µM): 90%
C[C@@H]1CCN(c2nccc(-c3cnn4ncccc34)n2)C1 — remaining binding (binding; 1 µM): 100%
O=C(NC[C@@H]1[C@H]2CN(C(=O)OCc3cc(C(F)(F)F)cc(C(F)(F)F)c3)C[C@@H]12)c1ccc2[nH]nnc2c1 — remaining binding (cell-free assay, competition with immobilised ligand; 1 µM): 100%
O=C(NCCCN1CCOCC1)c1ccc(Nc2ncc(Cl)c(-c3ccc(Cl)s3)n2)cc1 — remaining binding (binding, competition with immobilised ligand; 1 µM): 100%
Cn1cc(Cl)c2c(Oc3c(F)cc(Nc4cc(Cl)nc(N)n4)cc3F)ccnc21 — remaining binding (cell-free assay, competition with immobilised ligand; 0.1 µM): 100%
N[C@H]1CCN(c2nccc(-c3cnn4ncccc34)n2)C1 — remaining binding (binding; 1 µM): 100%
